Screening results: PubChem, several laboratories
Shown are actives, neighbours in structure and some others; about 1.4% of the full set was active somewhere.
Thrombin inh: human alpha-thrombin inhibitors, primary screen, counter-screen for coagulation protease inhibitor project, biochemical, 1536-well, fluorogenic AMC substrate | Boc-VPR-AMC fluorogenic substrate cleavage | hit rate 0.26% among 220,000 | Prothrombin (Homo sapiens), P00734 | inhibition, % at 5 µM | AID 1046, 2008;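 active means inhibition at or above 40%; inactive means inhibition below 40%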;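 further: 0% = enzyme with no compound and 100% = wells without enzyme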
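System: Human alpha-thrombin protein | Medium: pH 7.5 Tris (50 mM) with NaCl 150 mM, Tween 20 0.05% | Times: Enzyme reaction carried out at room temperature | Detection: AMC fluorescence, 355/460 nm | Evaluation: Percent inhibition scaled between no-compound controls and no-enzyme blanks | Benchmarks: Enzyme without compound as high, wells lacking enzyme as low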
m-calpain inh: inhibitors of pig calpain II, primary screen, biochemical, fluorogenic peptide substrate, 1536-well; purified calpain II, 30 min; hit rate 0.37% among 220,000; inhibition, % at 16 µM; AID 1236, 2008;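 active means inhibition above about 50%, limit read from the data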
FXIIa inh 1536: human FXIIa protease inhibitors, primary screen, biochemical, 1536-well; Coagulation factor XII (Homo sapiens), P00748; purified FXIIa, Boc-QGR-AMC fluorogenic substrate, 2 h; inhibition, % at 5 µM; hit rate 0.3% among 220,000; AID 800, 2007; in the data active means inhibition above about 40%;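 further: 0% = enzyme with no compound and 100% = blank without enzyme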
KLK5 inh: human KLK5 protease inhibitors, primary screen, biochemical, 1536-well | Kallikrein-5 (Homo sapiens), Q9Y337 | recombinant hK5, fluorogenic AMC substrate cleavage | inhibition, % at 5 µM | hit rate 0.59% among 210,000 | AID 873, 2007;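 active means inhibition of 40% or more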;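 further: 0% = enzyme controls without compound and 100% = no-enzyme blanks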
FXIa inh 1536: human FXIa protease inhibitors, primary screen, biochemical, 1536-well | Coagulation factor XI (Homo sapiens), P03951 | AID 798, 2007 | inhibition, % at 5 µM | hit rate 0.14% among 220,000 | purified FXIa, Boc-Glu-Ala-Arg-AMC fluorogenic substrate;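 active means inhibition of at least 40%; inactive means inhibition below 40%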;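 further: fluorescence of freed AMC excited at 355 nm; 0% = enzyme without compound and 100% = no enzyme blank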
Target sequence (P03951 19-387 limits assumed): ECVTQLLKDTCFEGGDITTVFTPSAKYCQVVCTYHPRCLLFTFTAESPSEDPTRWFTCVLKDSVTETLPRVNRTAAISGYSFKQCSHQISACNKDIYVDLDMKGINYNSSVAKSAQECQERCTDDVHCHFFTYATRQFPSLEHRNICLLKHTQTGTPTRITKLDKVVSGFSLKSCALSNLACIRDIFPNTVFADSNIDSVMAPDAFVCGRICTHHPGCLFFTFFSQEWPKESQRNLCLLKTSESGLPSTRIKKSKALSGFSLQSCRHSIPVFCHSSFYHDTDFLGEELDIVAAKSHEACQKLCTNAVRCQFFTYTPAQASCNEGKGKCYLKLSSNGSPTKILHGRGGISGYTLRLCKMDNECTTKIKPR
Target sequence (P03951 388-625 limits assumed): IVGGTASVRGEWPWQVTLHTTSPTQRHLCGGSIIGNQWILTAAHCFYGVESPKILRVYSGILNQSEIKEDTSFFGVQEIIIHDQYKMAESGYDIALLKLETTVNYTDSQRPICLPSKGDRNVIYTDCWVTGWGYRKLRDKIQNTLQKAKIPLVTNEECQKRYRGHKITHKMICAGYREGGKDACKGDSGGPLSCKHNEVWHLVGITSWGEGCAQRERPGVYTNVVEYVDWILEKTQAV
Active calls of the source: *; / = no result given.

SMILES	Thrombin inh	m-calpain inh	FXIIa inh 1536	KLK5 inh	FXIa inh 1536
CCOc1ccc(Nc2nnc(SCc3nc4ccccc4c(=O)[nH]3)s2)cc1	-1	52*	10	5	0
Cc1ccc2cc(CCNC(=O)c3cc4ccccc4o3)c(=O)[nH]c2c1C	16	54*	29	33	34
O=C(O)c1cccc(NC(=S)N/N=C/c2ccccc2OCc2ccc(Br)cc2)c1	6	-6	2	3	0
CC1(C)Oc2ccc(C(=O)NC3CCCC3)cc2N(CC(=O)NC2CCCC2)C1=O	1	30	64*	10	20
O=c1cc(N2CCCCC2)c(-c2ccccc2)nn1Cc1ccccc1	-5	15	5	-1	-6
CC(CCc1ccccc1)NC(=O)c1ccc(Cl)nc1 (centres undefined)	-2	10	-1	0	-8
O=C(N/N=C/c1ccc2c(c1)OCO2)C1COc2ccccc2O1 (centres undefined)	6	22	17	46*	-1
CC(=O)Nc1cccc(C(=O)OCc2ccccc2)c1	11	5	16	82*	29
c1ccc(Oc2ccc(-c3ccnc4ncnn34)cc2)cc1	4	68*	4	-9	-2
COc1ccc(COCC(O)CN2CCOCC2)cc1OC (centres undefined)	-17	-10	3	0	5
Cc1nn(C)cc1CN1CCC(CO)(CCOc2ccccc2)CC1	68*	16	27	/	23
Cc1ccnc(NS(=O)(=O)c2ccc(NC(=O)CSc3nc(-c4ccccc4)cc(=O)[nH]3)cc2)n1	1	-12	/	2	1
Cc1ccccc1CN1CCc2c(OCC(=O)N3CCCc4ccccc43)cccc2C1=O	1	44	9	53*	13
COc1cc(CC(=O)Nc2nccs2)cc(OC)c1OC	5	21	3	43*	-1
O=C(NCc1cccnc1)c1ccc2c(=O)n(CCCN3CCCC3=O)c(=S)[nH]c2c1	-1	84*	9	-7	-6
CCCN(C#N)c1nc(NCC)nc(NC(C)C)n1	-3	52*	-4	-16	-22
COc1ccc(C(=O)NCCCc2nc3ccccc3n2Cc2cc(C)ccc2C)cc1OC	0	-27	12	-7	7
CN(C)S(=O)(=O)N(CC(=O)Nc1ccccc1)c1ccccc1	2	-23	14	-5	4
CC(C)CN=c1cc(-c2ccccc2)oc2ccc(Cl)cc12	16	-4	20	-1	2
CC(=O)Nc1ccc(NC(=O)CSc2ccc3nnc(CCNC(=O)c4ccccc4)n3n2)cc1	-8	-24	6	3	-1
Cc1ccc2nc(NC(=O)C3CCN(S(=O)(=O)c4cccc5nsnc45)CC3)sc2c1	21	4	10	32	16
C/C(=N\NS(=O)(=O)c1ccc(C)c([N+](=O)[O-])c1)c1cc2ccccc2o1	6	-12	15	107*	12
COc1ccc(C)cc1NC(=O)CSc1nnc(COc2ccc(Cl)cc2)n1Cc1ccco1	-7	39	52*	-3	15
S=c1[nH]nc(-c2ccncc2)n1/N=C/C=C/c1ccco1	37	19	74*	30	28
CCOC(=O)c1cnc(-n2nc(C)cc2C)nc1Nc1ccccc1OC	0	-21	2	-17	-27
SMILES	Thrombin inh	m-calpain inh	FXIIa inh 1536	KLK5 inh	FXIa inh 1536
COc1ccc(-c2cc(C(F)F)n3ncc(C(=O)n4ccnc4C)c3n2)cc1	88*	-451	-3	-17	-4
O=C(Nc1ccc(F)cc1F)c1ccc(-n2cccn2)nc1	-2	-13	4	0	-4
CCN(CC)C(=O)c1sc(NC(=O)Cc2ccccc2)c(C#N)c1C	23	30	18	41*	15
CC(=O)c1cccc(NC(=O)COc2cc3oc(=O)c(CC(C)O)c(C)c3cc2Cl)c1 (centres undefined)	5	-67	8	-13	5
c1coc(-c2nc(-c3ccco3)c(-c3ccco3)nc2-c2ccco2)c1	32	22	-8	71*	25
Cc1ccc(SCCNC(=S)Nc2cc(C)cc(C)c2)cc1	-5	52*	-7	1	-7
Cc1ccccc1N1C(=O)CC(Nc2ccc3c(c2)OCO3)C1=O (centres undefined)	-3	-19	/	1	-3
COc1cc(/C=N/Nc2cc(C)nc(NS(=O)(=O)c3ccccc3)n2)ccc1O	26	6	37	23	67*
CC1c2c([nH]c3ccccc23)CCC1C(=O)O (centres undefined)	-2	-2	8	-17	0
O=C(CSc1nnc(-c2ccccc2)c(-c2ccccc2)n1)Nc1ccc(Br)cn1	62*	-1	28	2	23
N#CC1=C(SCC(N)=O)NC2=C(C(=O)c3ccccc32)C1c1ccc(Cl)cc1 (centres undefined)	-3	-91	8	-4	7
N#Cc1c(NC(=O)CSc2nnnn2C2CCCC2)sc2c1CCCC2	-6	-31	-6	-15	3
Cc1ccc(C)c(S(=O)(=O)Nc2ccccc2C(=O)Nc2ccc(S(=O)(=O)Nc3ncccn3)cc2)c1	-9	-131	4	-29	6
Cc1cc(C)n2ncc(/C(N)=N/OC(=O)Nc3ccc(Cl)cc3)c2n1	-1	21	8	2	4
O=C(NCc1cccnc1)C(=O)C1C(=O)Nc2ccccc21 (centres undefined)	-3	21	2	41*	-2
CCOC(=O)CSc1nc(C(C)C)nc2sc(C)c(C)c12	-8	54*	4	-2	-6
Cc1csc(NC(=O)Cc2c[nH]c3ccccc23)n1	-4	9	40*	12	-8
CS(=O)(=O)n1nc(-c2cccnc2)nc1NCc1ccccc1	4	14	13	-1	7
CCOC(=O)c1cnc(-n2nc(C)cc2C)nc1Nc1ccc(OC)cc1	16	54*	1	-10	-5
COc1ccccc1/C=N/NC(=S)NCc1ccco1	-2	60*	10	3	2
Cc1cc2nc(C)c3c(n2n1)CCC3	-2	-34	5	1	-1
Cc1cc(NC(=O)CSc2nc3sc4c(c3c(=O)n2C)CCCC4)no1	-8	52*	-5	5	-2
CC(/C=C1\SC(=S)N(c2ccc(C(=O)O)cc2)C1=O)=C\c1ccccc1	-2	73*	14	8	8
COCc1nnc(NC(=O)c2cc(OC)c(OC)cc2[N+](=O)[O-])s1	-7	-10	-1	-2	-5
CC(C)Cn1c(N)c(C(=O)COC(=O)c2cnc(Cl)c(Cl)c2)c(=O)n(C)c1=O	0	63*	3	-3	-7
Cc1cc(C)nc(NC(=O)C2c3ccccc3Oc3ccccc32)n1	-7	-26	10	-2	-5
